Measurements reported in ChEMBL document CHEMBL1138555, “N-acylated and N,N'-diacylated imidazolidine-2-thione derivatives and N,N'-diacylated tetrahydropyrimidine-2(1H)-thione analogues: synthesis and antiproliferative activity” (Eur J Med Chem, 2009).

How the values were obtained:
[1] = system: SR; assay: Growth inhibition of human SR cells after 48 hrs by sulforhodamine B assay; type: functional
In short: (§1)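 NCI in vitro panel screen. Compounds tested at five 10-fold dilutions, 10^-4 to 10^-8 M. Cells in 96-well plates were exposed for the last 48 h of a 72 h incubation. Viability/growth was read by sulforhodamine B protein assay. GI50 is the concentration giving 50% growth inhibition. Values beyond the tested range are reported as greater or less than the maximum or minimum concentration.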

[2] = system: MDA-MB-435; assay: Growth inhibition of human MDA-MB-435 cells after 48 hrs by sulforhodamine B assay; type: functional; conditions: MDA-MB-435, 48 h
In short: (§2)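 NCI screen panel. Five 10-fold concentrations from 10^-4 to 10^-8 M. Exposure for the last 48 h of a 72 h incubation. Growth estimated by sulforhodamine B protein assay. GI50 is the concentration giving 50% growth inhibition. Where that level was not reached or was exceeded, the value is given as above or below the highest or lowest concentration tested.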

[3] = system: KM12; assay: Growth inhibition of human KM12 cells after 48 hrs by sulforhodamine B assay; type: functional; conditions: KM12, 48 h; in short: as §2
[4] = system: OVCAR-3; assay: Growth inhibition of human OVCAR-3 cells after 48 hrs by sulforhodamine B assay; type: functional; conditions: OVCAR-3, 48 h; in short: as §2
[5] = system: HL-60(TB); assay: Growth inhibition of human HL-60(TB) cells after 48 hrs by sulforhodamine B assay; type: functional; conditions: HL-60, 48 h
In short: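 NCI 60-cell-line screen protocol: cells exposed to compound at five 10-fold dilutions from 10^-4 to 10^-8 M for the last 48 h of a 72 h incubation. Sulforhodamine B protein assay estimated viability/growth. GI50 (50% growth inhibition) derived; where not reached or exceeded, reported as greater or less than the highest or lowest concentration tested.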

[6] = system: NCI-H322M; assay: Growth inhibition of human NCI-H322M cells after 48 hrs by sulforhodamine B assay; type: functional; in short: as §2
[7] = system: COLO 205; assay: Growth inhibition of human COLO205 cells after 48 hrs by sulforhodamine B assay; type: functional; conditions: COLO 205, 48 h; in short: as §2
[8] = system: HT-29; assay: Growth inhibition of human HT-29 cells after 48 hrs by sulforhodamine B assay; type: functional; conditions: HT-29, 48 h; in short: as §2
[9] = system: ACHN; assay: Growth inhibition of human ACHN cells after 48 hrs by sulforhodamine B assay; type: functional; in short: as §2
[10] = system: SW-620; assay: Growth inhibition of human SW620 cells after 48 hrs by sulforhodamine B assay; type: functional; conditions: SW-620, 48 h; in short: as §1
[11] = system: Malme-3M; assay: Growth inhibition of human MALME-3M cells after 48 hrs by sulforhodamine B assay; type: functional; in short: as §2
[12] = system: PC-3; assay: Growth inhibition of human PC3 cells after 48 hrs by sulforhodamine B assay; type: functional; conditions: PC-3, 48 h; in short: as §2
[13] = system: UACC-62; assay: Growth inhibition of human UACC62 cells after 48 hrs by sulforhodamine B assay; type: functional; conditions: UACC-62, 48 h; in short: as §1
[14] = system: LOX IMVI; assay: Growth inhibition of human LOXIMVI cells after 48 hrs by sulforhodamine B assay; type: functional; in short: as §2
[15] = system: BT-549; assay: Growth inhibition of human BT549 cells after 48 hrs by sulforhodamine B assay; type: functional; conditions: BT-549, 48 h; in short: as §2
[16] = system: SK-MEL-5; assay: Growth inhibition of human SK-MEL-5 cells after 48 hrs by sulforhodamine B assay; type: functional; conditions: SK-MEL-5, 48 h; in short: as §2
[17] = system: MT4; assay: Antiproliferative activity against human MT4 cells assessed as reduction of growth by MTT assay; type: functional, cell-based
In short: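 MT-4 lymphoblastoid T cells (ATCC) in RPMI 1640 with 10% FCS, penicillin/streptomycin, checked for mycoplasma. 1 × 10⁴ mock-infected cells per well with serial dilutions from a 100 mM DMSO stock. Incubated 4 days at 37 °C, viable cells counted by MTT. IC50 versus untreated controls by linear regression. Mean of three separate experiments.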

[18] = system: EKVX; assay: Growth inhibition of human EKVX cells after 48 hrs by sulforhodamine B assay; type: functional; in short: as §2
[19] = system: A549; assay: Growth inhibition of human A549 cells after 48 hrs by sulforhodamine B assay; type: functional; conditions: A549, 48 h; in short: as §2
[20] = system: HOP-92; assay: Growth inhibition of human HOP92 cells after 48 hrs by sulforhodamine B assay; type: functional; conditions: HOP-92, 48 h; in short: as §2
[21] = system: SF-295; assay: Growth inhibition of human SF295 cells after 48 hrs by sulforhodamine B assay; type: functional; conditions: SF-295, 48 h; in short: as §2
[22] = system: NCI-H460; assay: Growth inhibition of human NCI-H460 cells after 48 hrs by sulforhodamine B assay; type: functional; conditions: NCI-H460, 48 h; in short: as §2
[23] = system: UACC-257; assay: Growth inhibition of human UACC257 cells after 48 hrs by sulforhodamine B assay; type: functional; conditions: UACC-257, 48 h; in short: as §1
[24] = system: MDA-MB-231; assay: Growth inhibition of human MDA-MB-231 cells after 48 hrs by sulforhodamine B assay; type: functional; conditions: MDA-MB-231, 48 h; in short: as §2
[25] = system: SNB-19; assay: Growth inhibition of human SNB19 cells after 48 hrs by sulforhodamine B assay; type: functional; conditions: SNB-19, 48 h; in short: as §1
[26] = system: SK-MEL-28; assay: Growth inhibition of human SK-MEL-28 cells after 48 hrs by sulforhodamine B assay; type: functional; conditions: SK-MEL-28, 48 h; in short: as §2
[27] = system: IGROV-1; assay: Growth inhibition of human IGROV1 cells after 48 hrs by sulforhodamine B assay; type: functional; conditions: IGROV-1, 48 h; in short: as §2
[28] = system: HOP-62; assay: Growth inhibition of human HOP62 cells after 48 hrs by sulforhodamine B assay; type: functional; conditions: HOP-62, 48 h; in short: as §2
[29] = system: MOLT-4; assay: Growth inhibition of human MOLT4 cells after 48 hrs by sulforhodamine B assay; type: functional; conditions: MOLT-4, 48 h; in short: as §2
[30] = system: M14; assay: Growth inhibition of human M14 cells after 48 hrs by sulforhodamine B assay; type: functional; conditions: M14, 48 h; in short: as §2
[31] = system: U-251; assay: Growth inhibition of human U251 cells after 48 hrs by sulforhodamine B assay; type: functional; conditions: U-251, 48 h; in short: as §1
[32] = system: HCT-15; assay: Growth inhibition of human HCT15 cells after 48 hrs by sulforhodamine B assay; type: functional; conditions: HCT-15, 48 h; in short: as §2
[33] = system: SK-OV-3; assay: Growth inhibition of human SKOV3 cells after 48 hrs by sulforhodamine B assay; type: functional; conditions: SK-OV-3, 48 h; in short: as §2
[34] = system: K562; assay: Growth inhibition of human K562 cells after 48 hrs by sulforhodamine B assay; type: functional; conditions: K562, 48 h; in short: as §2
[35] = system: RXF 393; assay: Growth inhibition of human RXF393 cells after 48 hrs by sulforhodamine B assay; type: functional; conditions: RXF 393, 48 h; in short: as §2
[36] = system: SK-MEL-2; assay: Growth inhibition of human SK-MEL-2 cells after 48 hrs by sulforhodamine B assay; type: functional; conditions: SK-MEL-2, 48 h; in short: as §2
[37] = system: NCI-H23; assay: Growth inhibition of human NCI-H23 cells after 48 hrs by sulforhodamine B assay; type: functional; conditions: NCI-H23, 48 h; in short: as §2
[38] = system: OVCAR-8; assay: Growth inhibition of human OVCAR8 cells after 48 hrs by sulforhodamine B assay; type: functional; conditions: OVCAR-8, 48 h; in short: as §2
[39] = system: UO-31; assay: Growth inhibition of human UO31 cells after 48 hrs by sulforhodamine B assay; type: functional; conditions: UO-31, 48 h; in short: as §1
[40] = system: TK-10; assay: Growth inhibition of human TK10 cells after 48 hrs by sulforhodamine B assay; type: functional; conditions: TK-10, 48 h; in short: as §1
[41] = Growth inhibition of human […] cells after 48 hrs by sulforhodamine B assay; type: functional; in short: as §2
[42] = system: OVCAR-4; assay: Growth inhibition of human OVCAR4 cells after 48 hrs by sulforhodamine B assay; type: functional; conditions: OVCAR-4, 48 h; in short: as §2
[43] = system: CAKI-1; assay: Growth inhibition of human Caki1 cells after 48 hrs by sulforhodamine B assay; type: functional; conditions: CAKI-1, 48 h; in short: as §2
[44] = system: DU-145; assay: Growth inhibition of human DU145 cells after 48 hrs by sulforhodamine B assay; type: functional; conditions: DU-145, 48 h; in short: as §2
[45] = system: 786-0; assay: Growth inhibition of human 786-0 cells after 48 hrs by sulforhodamine B assay; type: functional; conditions: 786-0, 48 h; in short: as §2
[46] = system: HCT-116; assay: Growth inhibition of human HCT116 cells after 48 hrs by sulforhodamine B assay; type: functional; conditions: HCT-116, 48 h; in short: as §2
[47] = system: SNB-75; assay: Growth inhibition of human SNB75 cells after 48 hrs by sulforhodamine B assay; type: functional; conditions: SNB-75, 48 h; in short: as §1
[48] = system: NCI/ADR-RES; assay: Growth inhibition of human NCI/ADR-RES cells after 48 hrs by sulforhodamine B assay; type: functional; in short: as §2
[49] = system: SN12C; assay: Growth inhibition of human SN12C cells after 48 hrs by sulforhodamine B assay; type: functional; in short: as §1

O=C(C(=CN1CCN(C(=O)c2ccco2)C1=S)C(=O)c1ccccc1)c1ccccc1
GI50 [1]: 1300 nM
GI50 [2]: 7.2 µM
GI50 [3]: 2300 nM
GI50 [4]: 7.3 µM
GI50 [5]: 9.9 µM
GI50 [6]: 2200 nM
GI50 [7]: 20 µM
GI50 [8]: 16.9 µM
GI50 [9]: 5.8 µM
GI50 [10]: 8.7 µM
GI50 [11]: 3.1 µM
GI50 [12]: 23.6 µM
GI50 [13]: 6.9 µM
GI50 [14]: 1200 nM
GI50 [15]: 10 µM
GI50 [16]: 10.9 µM
IC50 [17]: 7 µM
GI50 [18]: 8.1 µM
GI50 [19]: 11.3 µM
GI50 [20]: 27 µM
GI50 [21]: 11.1 µM
GI50 [22]: 2400 nM
GI50 [23]: 11.7 µM
GI50 [24]: 7.4 µM
GI50 [25]: 29.2 µM
GI50 [26]: 17.8 µM
GI50 [27]: 5.6 µM
GI50 [28]: 15.9 µM
GI50 [29]: 15.2 µM
GI50 [30]: 7 µM
GI50 [31]: 2700 nM
GI50 [32]: 2600 nM
GI50 [33]: 41.8 µM
GI50 [34]: 3.2 µM
GI50 [35]: 5.8 µM
GI50 [36]: 12.1 µM
GI50 [37]: 7 µM
GI50 [38]: 16.2 µM
GI50 [39]: 8.7 µM
GI50 [40]: 6.9 µM
GI50 [41]: 8.4 µM
GI50 [42]: 16.1 µM
GI50 [43]: 7 µM
GI50 [44]: 12.4 µM
GI50 [45]: 8.2 µM
GI50 [46]: 7.9 µM
GI50 [47]: 27.4 µM
GI50 [48]: 9.2 µM
GI50 [49]: 6.1 µM
